Reference: ChEMBL document CHEMBL3098020, “Synthesis and biological evaluation of novel 2-amino-3-aroyl-4-neopentyl-5-substituted thiophene derivatives as allosteric enhancers of the A₁ adenosine receptor” (Bioorg Med Chem, 2014)

Legend:
[1] = molecular target: T1, Adenosine receptor A1 (Homo sapiens) (UniProt P30542); assay: Potentiation of CCPA-induced displacement of [3H]-DPCPX from human adenosine A1 receptor expressed in CHO cell membranes at 10 uM after 90 mins relative to CCPA-treated control
T1 sequence (whole entry): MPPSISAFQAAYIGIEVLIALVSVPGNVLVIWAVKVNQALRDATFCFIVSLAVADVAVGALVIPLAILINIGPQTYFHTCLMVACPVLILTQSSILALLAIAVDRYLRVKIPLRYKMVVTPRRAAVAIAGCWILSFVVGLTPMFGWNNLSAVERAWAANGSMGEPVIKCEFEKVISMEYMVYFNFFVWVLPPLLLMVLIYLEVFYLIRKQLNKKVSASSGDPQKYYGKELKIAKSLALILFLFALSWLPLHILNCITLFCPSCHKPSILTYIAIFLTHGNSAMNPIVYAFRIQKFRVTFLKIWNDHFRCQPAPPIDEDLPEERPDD
Summary of the method: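 CCPA (0.01 nM–1 µM) competition against [³H]DPCPX in hA1-CHO membranes, with or without compound at 10 µM. Nonspecific binding defined with 1 µM DPCPX. Ki calculated from IC50 by the Cheng-Prusoff equation; CCPA Ki shift given as fold change; three experiments.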

[2] = molecular target: T1, Adenosine receptor A1 (Homo sapiens); assay: Potentiation of [3H]CCPA binding to human adenosine A1 receptor expressed in CHO cell membranes at 10 uM after 90 mins relative to [3H]CCPA-treated control
[3] = molecular target: T2, Adenosine receptor A3 (Homo sapiens) (UniProt P0DMS8); assay: Displacement of [3H]-MRE-3008-F20 from human adenosine A3 receptor expressed in CHO cell membranes at 10 uM by scintillation counting analysis relative to control
T2 sequence (whole entry): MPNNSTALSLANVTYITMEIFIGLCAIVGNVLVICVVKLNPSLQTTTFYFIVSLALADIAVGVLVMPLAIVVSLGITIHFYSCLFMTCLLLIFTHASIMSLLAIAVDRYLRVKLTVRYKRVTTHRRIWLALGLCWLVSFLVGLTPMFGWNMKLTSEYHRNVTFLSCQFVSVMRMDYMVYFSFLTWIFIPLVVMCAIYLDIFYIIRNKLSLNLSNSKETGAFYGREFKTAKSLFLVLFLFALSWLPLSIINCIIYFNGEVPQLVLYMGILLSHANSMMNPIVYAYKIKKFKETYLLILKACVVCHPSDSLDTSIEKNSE
Summary of the method: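 A3-expressing CHO membranes in 50 mM Tris-HCl, 10 mM MgCl₂, 1 mM EDTA pH 7.4 with 2 nM [³H]MRE-3008-F20. Incubated 120 min at 4 °C. Compound 10 µM in 1% DMSO final. Filtration and scintillation counting; percent inhibition of specific binding.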

[4] = molecular target: Adenosine receptor A2a (Homo sapiens) (UniProt P29274); assay: Displacement of [3H]-ZM241385 from human adenosine A2A receptor expressed in CHO cell membranes at 10 uM by scintillation counting analysis relative to control
Adenosine receptor A2a (Homo sapiens), sequence (P29274 whole entry): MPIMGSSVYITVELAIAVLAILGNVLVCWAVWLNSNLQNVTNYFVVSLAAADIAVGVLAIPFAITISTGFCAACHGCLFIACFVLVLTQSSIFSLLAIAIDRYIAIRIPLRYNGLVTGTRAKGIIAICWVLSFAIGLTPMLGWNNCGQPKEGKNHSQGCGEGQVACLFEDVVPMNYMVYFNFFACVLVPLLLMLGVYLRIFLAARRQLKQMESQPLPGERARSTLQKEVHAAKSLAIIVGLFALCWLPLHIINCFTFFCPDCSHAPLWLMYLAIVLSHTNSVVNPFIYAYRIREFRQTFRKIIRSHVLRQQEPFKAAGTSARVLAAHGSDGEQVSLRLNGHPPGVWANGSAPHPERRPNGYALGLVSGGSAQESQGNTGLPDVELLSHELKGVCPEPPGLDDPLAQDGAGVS
Summary of the method: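 A2A-expressing CHO membranes, pretreated with adenosine deaminase, in 50 mM Tris-HCl, 10 mM MgCl₂ pH 7.4 with 1 nM [³H]ZM 241385. Incubated 60 min at 4 °C. Compound 10 µM in 1% DMSO final. Filtration and scintillation counting; percent inhibition of specific binding.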

[5] = molecular target: T1, Adenosine receptor A1 (Homo sapiens); assay: Displacement of [3H]-DPCPX from human adenosine A1 receptor expressed in CHO cell membranes at 10 uM by scintillation counting analysis relative to control
Summary of the method: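 hA1-CHO membranes, pretreated with adenosine deaminase, in 50 mM Tris-HCl pH 7.4 with 1 nM [³H]DPCPX. Incubated 120 min at 25 °C. Compound 10 µM added from 100-fold DMSO stock, 1% DMSO final. Bound ligand collected on glass-fibre filters and counted by scintillation; percent inhibition of specific binding.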

[6] = molecular target: T1, Adenosine receptor A1 (Homo sapiens); assay: Allosteric enhancement of human adenosine A1 receptor expressed in CHO cells assessed as inhibition of forskolin-stimulated cAMP production at 100 nM preincubated for 10 mins followed by forskolin challenge measured after 5 mins by scintillation counting analysis in presence of CCPA relative to control; format: functional, cell-based
Summary of the method: (§1)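 hA1-CHO cells (10⁶ cells/mL) in phosphate buffer with adenosine deaminase 1.0 IU/mL and Ro 20-1724 0.5 mM, preincubated 10 min at 37 °C. Compound added for 10 min, alone or at 100 nM with CCPA 1 pM. Forskolin 1 µM added for 5 min, stopped with cold 6% TCA. cAMP measured by [³H]-cAMP competition protein-binding assay; percent inhibition versus control; three experiments.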

[7] = molecular target: T1, Adenosine receptor A1 (Homo sapiens); assay: Allosteric enhancement of human adenosine A1 receptor expressed in CHO cells assessed as inhibition of forskolin-stimulated cAMP production at 10 uM preincubated for 10 mins followed by forskolin challenge measured after 5 mins by scintillation counting analysis relative to control; format: functional, cell-based; summary of the method: as §1

Structure (SMILES)	fold change (FC) [1]	fold change (FC) [2]	inhibition [3] [%]	inhibition [4] [%]	inhibition [5] [%]	inhibition [6] [%]	inhibition [7] [%]
CC(C)(C)Cc1c(Br)sc(N)c1C(=O)c1cccc(C(F)(F)F)c1	3	4.4	4	1	1	50	49
CC(C)(C)Cc1c(Br)sc(N)c1C(=O)c1cccc(Cl)c1	2.4	3.6	1	1	1	48	45
